PTEN del growth: growth suppressors of cells with PTEN tumor suppressor deletion. HCT116 PTEN-null viability, CellTiter-Glo, 60 h; stronger effect = lower value. viability, % at 10 µM. 140,000 tested, 1.2% active. AID 827;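 active means viability at or below a set limit, 4 SD under the median of all tested compounds, cut at about 3.7% in these data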;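 further: PTEN knockout HCT116 line with beta catenin targeted HCT116 as companion control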
bCat KO growth: beta-catenin-lacking colon tumor cell growth suppression | viability, % at 10 µM | HCT116 beta-catenin knockout viability, CellTiter-Glo, 60 h; stronger effect = lower value | 140,000 tested, 1.5% active;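 active means viability at or under a set limit, the compound median less 4 SD, cut at about 6% in these data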;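 further: 0% = Hyamine 1622 control at 20 µM and 100% = untreated cell control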
H69AR growth 86K: growth inhibitors of human H69AR lung tumor cells; 85,000 tested, 6% active; H69AR lung tumor viability, ATP luminescence, 72 h; stronger effect = lower value; viability, % at 10 µM;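 active means viability at or below 40%; inactive means viability above 40%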;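 further: multidrug resistant small cell line overexpressing MRP-1 efflux transporter; 100% = mean luminescence of untreated control wells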
PTK2B oligo ant: blocks oligomerization of human Pyk2 in cells; 99,000 tested, 0.83% active; Q293 cells, Pyk2 FERM NanoBiT luminescence; stronger effect = lower value; z-score (the deposit names both 25 µM and 10 µM);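 active means Z-score of -3 or lower, scaled per plate to the spread of control and sample wells; inactive means z-score above -3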;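 further: negative z-score means lost luminescence so less FERM oligomerization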
Lung fibro prol: blocks proliferation of human lung fibroblasts | AID 719 | 85,000 tested, 1.1% active | viability, % at 10 µM | LL 47 human lung fibroblast viability, ATP luminescence; stronger effect = lower value;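 active means viability at or below 50% in the single dose screen; inactive means viability above 50%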;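 further: compound exposure lasted 72 h before the ATP readout; 100% = median luminescence of untreated cell-only wells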
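Test system: LL 47 human lung fibroblasts / Incubation: 72 h compound exposure at 37 °C after overnight plating / Technique: luminescent ATP detection, CellTiter-Glo / Compound dosing: 0.1% DMSO in all compound wells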
HUVEC inhibit: blocks proliferation of human endothelial cells; HUVEC proliferation, CellTiter-Glo luminescence, 72 h; stronger effect = lower value; viability, % at 10 µM (by protocol); 86,000 tested, 1.1% active;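 active means viability at or below 30%; inactive means viability above 30%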;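 further: 100% = median luminescence of DMSO-only cell control wells on each plate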
* = called active by the depositor; / = no result given. Shown is part of a subset that was picked to be rich in hits.

SMILES	PTEN del growth	bCat KO growth	H69AR growth 86K	PTK2B oligo ant	Lung fibro prol	HUVEC inhibit
O=C(Oc1ccccc1/C=C\C(=O)c1cc2ccccc2o1)c1ccccc1	2.4*	2.3*	/	/	/	/
CN(Cc1ccccc1)c1ccc(N2C(=O)CCCC2=O)cc1[N+](=O)[O-]	94	91	/	/	/	/
CCn1cc([N+](=O)[O-])c(C(=O)Nc2ccn(Cc3ccccc3F)n2)n1	97	96	/	0.03	/	/
CCNC(=O)NC(=O)C(C)OC(=O)CCCSc1nc2ccccc2s1 (stereo unspecified)	96	94	/	/	/	/
CCOC(=O)C1=C(Cc2ccc(Cl)cc2)C(=O)c2ccccc2C1=O	76	69	1.9*	-0.9	75	21*
COc1ccc(-n2nnnc2SCC(=O)Nc2ccc3c(c2)OCCO3)cc1OC	87	77	21*	-0.96	99	91
CC(=O)N(Cc1ccccc1)c1ccc(C(=O)O)cc1	96	104	91	-0.38	88	89
C/C(=N\OCC(=O)NC12CC3CC(CC(C3)C1)C2)c1cc2ccccc2o1	73	75	/	/	/	/
Clc1cccc(/C=N/Nc2ncnc3ccccc23)c1	7	2.8*	/	-0.36	/	/
COc1cccc(C2c3c(oc4ccc(Cl)cc4c3=O)C(=O)N2c2cc(C)on2)c1OC (stereo unspecified)	20	2.8*	6.6*	-1.2	72	55
O=C(Oc1oc(-c2ccco2)nc1C=Nc1ccccc1)c1ccoc1	96	98	38*	-0.12	87	72
N#C/C(=C\Nc1ccc2c(c1)OCCO2)c1nc(-c2ccccc2)cs1	58	56	/	/	/	/
Cc1ccc(C(=O)Nc2cccc(N(C)S(C)(=O)=O)c2)cc1S(=O)(=O)Nc1ccccc1	84	90	/	-3.1*	/	/
Cc1ccc(-n2nnnc2C(Cl)(Cl)c2nnnn2-c2ccc(C)cc2)cc1	1.3*	1.8*	/	-0.61	/	/
O=C(/C=C/c1ccoc1)c1ccccc1O	78	78	/	/	/	/
COC(=O)c1ccccc1NC(=O)c1ccc(-c2cccc(Cl)c2)o1	22	24	12*	1.5	86	52
CC(C)(C)OC(=O)N[C@@H](Cc1ccccc1)c1nnc(SCC(=O)c2ccc(Cl)cc2)o1	79	81	47	0.51	29*	46
COc1ccc(N(C(=O)CS(=O)CC(=O)Nc2ccc(F)cc2)C(C(=O)NC2CCCCC2)c2cccs2)cc1 (stereo unspecified)	72	92	/	/	/	/
Cc1nn(-c2ccccc2)c(OC(=O)c2cccs2)c1S(=O)(=O)c1ccc([N+](=O)[O-])cc1	97	96	7.9*	-0.9	100	88
CCCCn1c(N)c(N(CCOC)C(=O)CCc2ccc(OC)cc2)c(=O)[nH]c1=O	109	89	/	/	/	/
Cc1nnc2sc(-c3ccc(NC(=O)c4ccc(-c5ccc(Br)cc5)o4)cc3)nn12	/	/	21*	/	67	72
N#CC(C#N)=C1C=CC=CN1/C(=C\c1ccco1)C(=O)c1ccc(-c2ccccc2)cc1	1.5*	1.7*	/	/	/	/
Cc1cc(C(=O)CSc2n[nH]c(N)n2)c(C)n1-c1ccc(F)cc1	60	44	40*	0.23	94	94
CN(C)c1ccc(NC2=C(Cl)C(=O)c3ccccc3C2=O)cc1	1.5*	1.6*	/	/	/	/
O=C(Nc1ccccc1)c1ccc(OC(=O)c2cc3ccccc3o2)cc1	95	89	89	-0.9	93	75
SMILES	PTEN del growth	bCat KO growth	H69AR growth 86K	PTK2B oligo ant	Lung fibro prol	HUVEC inhibit
Cc1cc(N2CCN(C(=O)c3ccco3)CC2)n2ncc(-c3ccccc3)c2n1	42	55	27*	0.32	94	84
Cc1c(F)cccc1NC(=O)CSCC(=O)Nc1ccccc1	101	98	100	0.96	105	103
COc1ccc(C(C)=O)cc1CSc1nnc(-c2ccccc2O)n1-c1ccccc1	75	84	/	-1.5	/	/
COc1ccc(/C=N/n2c(SC)nnc2-c2ccccc2)c(OC)c1OC	31	28	30*	-2.1	60	43
Cc1ccc(NC(=O)NC(=O)CSc2nnc(-c3ccc(Cl)cc3Cl)n2N)c(C)c1	98	97	/	/	/	/
CCOc1ccc2nc(NCCNC(=O)Nc3ccccc3)c(C#N)cc2c1	88	95	28*	0.39	102	73
O=C1C=C(Nc2ccc(O)cc2)CC(c2ccco2)C1 (stereo unspecified)	32	38	26*	-0.44	80	64
c1cc2c(cc1Nc1nc(-c3ccc4c(c3)OCO4)cs1)OCCO2	92	100	94	-0.45	104	98
O=C(Nc1ccc(F)cc1)c1nc[nH]c1C(=O)Nc1ccccc1[N+](=O)[O-]	1.6*	2.8*	/	/	/	/
COc1ccccc1C(C)NC(=O)c1ccc(C)o1 (stereo unspecified)	30	31	26*	0.76	96	91
CSc1nsc(SCc2ccc(F)cc2)n1	110	97	30*	-0.12	/	110
CCOC(=O)n1cc(-c2cnc(CNC(=O)C(C)(c3ccccc3)c3ccccc3)o2)c2ccccc21	75	81	/	/	/	/
CCN(CC)CCCNc1nc2cc(OC)c(OC)cc2c2nc(-c3cccnc3)nn12	1.6*	1.7*	65	0.05	71	76
CCn1c2ccccc2c2cc(C3C(C#N)=C(N)Oc4n[nH]c(COC)c43)ccc21 (stereo unspecified)	6	2.3*	83	-0.2	54	5.6*
COc1ccc2oc(C(=O)c3ccccc3)c(N)c2c1	73	86	101	/	94	94
O=C(COc1nc2ccccc2nc1N1CCOCC1)N1CCc2ccccc21	54	37	36*	1.6	40*	76
CCOC(=O)CN1C(=O)C(Sc2n[nH]c(-c3ccc(O)cc3)n2)CCc2ccccc21 (stereo unspecified)	60	64	/	-1.5	/	/
CCOC(=O)c1c(C=O)c(C)n(Cc2ccc(Cl)cc2)c1C	36	26	94	-3.2*	87	93
CN(CC(=O)Nn1cnnc1)S(=O)(=O)c1ccccc1	100	90	94	0.5	101	96
O=C(O)CN=C(NS(=O)(=O)c1ccccc1)c1ccccc1	99	94	/	1.9	/	/
COc1ccccc1OCC(=O)N/N=C1/SCC(=O)N1Cc1ccccc1	83	79	/	0.32	/	/
COc1cc(CNCCc2c[nH]c3ccccc23)ccc1OCc1ccccc1F	1.6*	1.4*	/	0.3	/	/
Cc1ccc(-c2noc(CCC(=O)NCCCN3CCN(c4ccc(F)cc4)CC3)n2)cc1	9	12	27*	2.3	58	75
O=C(OCC(=O)N1CCN(C(=O)c2ccco2)CC1)c1cc(-c2cccc(Br)c2)nc2ccccc12	85	85	69	-1.1	107	67
C=CCNc1nnc(SC2CC(=O)N(c3ccc(OCCC)cc3)C2=O)s1 (stereo unspecified)	94	86	1.9*	0.9	90	98
Cc1cc(Cl)ccc1OCCCC(=O)NO	77	67	3.1*	-1.2	81	92
